Laboratory results taken from article PMC6683736 (The Journal of Cell Biology, 2019).
Substitutions are numbered along the chain they refer to. Names and notes keep the numbering of the source.

Assays:
[1] = test system: Scribble PDZ1 domain; assay: X-ray crystal structure of Scribble PDZ1/SGEF-PDZpeptide complex; assay type: binding, human; details: 1.1 Å, PDB ID 6MYE
[2] = test system: Xenopus embryos; assay: Junctional localization in gastrula-stage embryos; assay type: in vivo, Xenopus laevis; details: live confocal, mNeon-tagged
How it was run: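 Embryos were microinjected in the animal hemisphere with mRNAs, either at the two-cell stage (each cell twice) or at the four-cell stage (once). They were raised to gastrula stage (10.5–12) and live-imaged by confocal. mNeon-tagged protein was coexpressed with BFP-ZO-1 (tight junction marker) and PLEKHA7-mCherry (adherens junction marker), and the junctional-to-cytosolic intensity ratio was quantified.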

[3] = test system: SGEF; assay: Coimmunoprecipitation of Dlg1 constructs with SGEF, HEK293FT lysates; assay type: binding, Human; details: WB
How it was run: (§1)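 HEK293FT cells were co-transfected by calcium phosphate; medium was changed at 24 h and cells harvested at 48 h. Lysis was in Tris-HCl pH 7.4, MgCl2, 150 mM NaCl, 1% Triton X-100 and protease inhibitors. Equal protein was incubated with GFP-Trap beads for 1 h at 4°C, washed four times, then immunoblotted with anti-GFP and anti-myc (or anti-His).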

[4] = test system: Scribble; assay: Coimmunoprecipitation of SGEF constructs with GFP-Scribble, HEK293FT lysates; assay type: binding, Human; details: GFP-trap nanobodies, WB
[5] = test system: Dlg1; assay: Coimmunoprecipitation of SGEF constructs with GFP-Dlg1, HEK293FT lysates; assay type: binding, Mouse; details: GFP-trap nanobodies, WB
How it was run: as §1

“ac-KPNGLLITDFPVEDCONH2 [SGEF-PDZpeptide]” was tested, and the “accessible surface area covered by peptide” value [1] was ~500 Å^2, the “binding register in the PDZ pockets” value [1] was “novel interactions through pockets near the α1 helix in Scribble PDZ1 (S+1 pocket), which accommodate the P+1 Pro in SGEF” and the “residues of peptide interacting with Scribble PDZ domain” value [1] was 11 residues.

For “mNeon-RhoG: mNeon-tagged small GTPase RhoG, 1–191”, the “localization at apical junctional complex” value [2] was “more broadly localized along the lateral membrane”.

B1: Dlg1 C-terminal construct: C-terminal half of Dlg1 comprising the SH3 and GUK domains (protein)
chain: KRSLYVRALFDYDKTKDSGLPSQGLNFKFGDILHVINASDDEWWQARQVTPDGESDEVGVIPSKRRVEKKERARLKTVKFNSKTRDKGEIPDDMGSKGLKHVTSNASDSESSYRGQEEYVLSYEPVNQQEVNYTRPVIILGPMKDRINDDLISEFPDKFGSCVPHTTRPKRDYEVDGRDYHFVTSREQMEKDIQEHKFIEAGQYNNHLYGTSVQSVREVAEKGKHCILDVSGNAIKRLQIAQLYPISIFIKPKSMENIMEMNKRLTEEQARKTFERAMKLEQEFTEHFTAIVQGDTLEDIYNQVKQIIEEQSGSYIWVPAKEKL
modifications: left off: GFP (inferred from the legend of Figure 2), end not stated, kept
For B1, the “interaction with SGEF” value [3] was “able to bind efficiently to SGEF”.

B2: SGEF 228–871: SGEF deletion mutant, binds to Dlg1 but not to Scribble (protein)
chain: LENPSVVLSTNSPAALKVGKQQIIPKSLASEIKISKSNNQNVEPHKRLLKVRSMVEGLGGPLGHAGEESEVDNDVDSPGSLRRGLRSTSYRRAVVSGFDFDSPTSSKKKNRMSQPVLKVVMEDKEKFSSLGRIKKKMLKGQGTFDGEENAVLYQNYKEKALDIDSDEESEPKEQKSDEKIVIHHKPLRSTWSQLSAVKRKGLSQTVSQEERKRQEAIFEVISSEHSYLLSLEILIRMFKNSKELSDTMTKTERHHLFSNITDVCEASKKFFIELEARHQNNIFIDDISDIVEKHTASTFDPYVKYCTNEVYQQRTLQKLLATNPSFKEVLSRIESHEDCRNLPMISFLILPMQRVTRLPLLMDTICQKTPKDSPKYEVCKRALKEVSKLVRLCNEGARKMERTEMMYTINSQLEFKIKPFPLVSSSRWLVKRGELTAYVEDTVLFSRRTSKQQVYFFLFNDVLIITKKKSEESYNVNDYSLRDQLLVESCDNEELNSSPGKNSSTMLYSRQSSASHLFTLTVLSNHANEKVEMLLGAETQSERARWITALGHSSGKPPADRTSLTQVEIVRSFTAKQPDELSLQVADVVLIYQRVSDGWYEGERLRDGERGWFPMECAKEITCQATIDKNVERMGRLLGLETNV
modifications: left off: myc (inferred from the legends of Figures 1 and 2), end not stated, kept
For B2, the “interaction with Scribble” value [4] was “unable to bind”, the “interaction with Dlg1” value [5] was “able to bind efficiently to Dlg1” and the “localization at apical junctional complex” value [2] was “predominantly cytosolic, with only a small fraction still targeted to junctions”.

B3: GUK domain alone: Dlg1 GUK domain, 699–893 (protein, UniProt Q12959 699-893, looked up, fragment)
chain: YVLSYEPVNQQEVNYTRPVIILGPMKDRINDDLISEFPDKFGSCVPHTTRPKRDYEVDGRDYHFVTSREQMEKDIQEHKFIEAGQYNNHLYGTSVQSVREVAEKGKHCILDVSGNAIKRLQIAQLYPISIFIKPKSMENIMEMNKRLTEEQARKTFERAMKLEQEFTEHFTAIVQGDTLEDIYNQVKQIIEEQSG
modifications: GUK domain
In the case of B3, the “interaction with SGEF” value [3] is reported as “able to interact with SGEF”.

B4: SGEF 1–350: SGEF deletion mutant 1–350 (protein)
chain: MDGESEVDFSSNSITPLWRRRSIPQPHQVLGRSKPRPQSYQSPNGLLITDFPVEDGGTLLAAQIPAQVPTASDSRTVHRSPLLLGAQRRAVANGGTASPEYRAASPRLRRPKSPKLPKAVPGGSPKSPANGAVTLPAPPPPPVLRPPRTPNAPAPCTPEEDLTGLTASPVPSPTANGLAANNDSPGSGSQSGRKAKDPERGLFPGPQKSSSEQKLPLQRLPSQENELLENPSVVLSTNSPAALKVGKQQIIPKSLASEIKISKSNNQNVEPHKRLLKVRSMVEGLGGPLGHAGEESEVDNDVDSPGSLRRGLRSTSYRRAVVSGFDFDSPTSSKKKNRMSQPVLKVVMED
modifications: left off: myc (inferred from the legend of Figure 2), end not stated, kept
In the case of B4, the “interaction with Dlg1” value [5] is reported as “able to bind to Dlg1”.

B5: Gly 45 residue for Pro: SGEF with Gly 45 replaced by Pro (protein, UniProt Q96DR7 1-871, looked up, variant G45P)
Rho guanine nucleotide …: MDGESEVDFSSNSITPLWRRRSIPQPHQVLGRSKPRPQSYQSPNPLLITDFPVEDGGTLLAAQIPAQVPTASDSRTVHRSPLLLGAQRRAVANGGTASPEYRAASPRLRRPKSPKLPKAVPGGSPKSPANGAVTLPAPPPPPVLRPPRTPNAPAPCTPEEDLTGLTASPVPSPTANGLAANNDSPGSGSQSGRKAKDPERGLFPGPQKSSSEQKLPLQRLPSQENELLENPSVVLSTNSPAALKVGKQQIIPKSLASEIKISKSNNQNVEPHKRLLKVRSMVEGLGGPLGHAGEESEVDNDVDSPGSLRRGLRSTSYRRAVVSGFDFDSPTSSKKKNRMSQPVLKVVMEDKEKFSSLGRIKKKMLKGQGTFDGEENAVLYQNYKEKALDIDSDEESEPKEQKSDEKIVIHHKPLRSTWSQLSAVKRKGLSQTVSQEERKRQEAIFEVISSEHSYLLSLEILIRMFKNSKELSDTMTKTERHHLFSNITDVCEASKKFFIELEARHQNNIFIDDISDIVEKHTASTFDPYVKYCTNEVYQQRTLQKLLATNPSFKEVLSRIESHEDCRNLPMISFLILPMQRVTRLPLLMDTICQKTPKDSPKYEVCKRALKEVSKLVRLCNEGARKMERTEMMYTINSQLEFKIKPFPLVSSSRWLVKRGELTAYVEDTVLFSRRTSKQQVYFFLFNDVLIITKKKSEESYNVNDYSLRDQLLVESCDNEELNSSPGKNSSTMLYSRQSSASHLFTLTVLSNHANEKVEMLLGAETQSERARWITALGHSSGKPPADRTSLTQVEIVRSFTAKQPDELSLQVADVVLIYQRVSDGWYEGERLRDGERGWFPMECAKEITCQATIDKNVERMGRLLGLETNV
For B5, the “interaction with Scribble” value [4] was “abolished the interaction”.

B6: T49A (protein, UniProt Q96DR7 1-871, looked up, variant T49A)
Rho guanine nucleotide …: B5 Rho guanine nucleotide … with P45G, T49A
In the case of B6, the “interaction with Scribble” value [4] is reported as “completely abolish the interaction”.

B7: 414–871: C-terminal half of SGEF: DH-PH domain, SH3 domain and PBM (protein, UniProt Q96DR7 414-871, looked up, fragment)
chain: LRSTWSQLSAVKRKGLSQTVSQEERKRQEAIFEVISSEHSYLLSLEILIRMFKNSKELSDTMTKTERHHLFSNITDVCEASKKFFIELEARHQNNIFIDDISDIVEKHTASTFDPYVKYCTNEVYQQRTLQKLLATNPSFKEVLSRIESHEDCRNLPMISFLILPMQRVTRLPLLMDTICQKTPKDSPKYEVCKRALKEVSKLVRLCNEGARKMERTEMMYTINSQLEFKIKPFPLVSSSRWLVKRGELTAYVEDTVLFSRRTSKQQVYFFLFNDVLIITKKKSEESYNVNDYSLRDQLLVESCDNEELNSSPGKNSSTMLYSRQSSASHLFTLTVLSNHANEKVEMLLGAETQSERARWITALGHSSGKPPADRTSLTQVEIVRSFTAKQPDELSLQVADVVLIYQRVSDGWYEGERLRDGERGWFPMECAKEITCQATIDKNVERMGRLLGLETNV
B7 was tested, and the “interaction with Dlg1” value [5] was “showed no binding”.

B8: SGEF ΔETNV: SGEF with deletion of the PBM, 1–867 (protein)
chain: MDGESEVDFSSNSITPLWRRRSIPQPHQVLGRSKPRPQSYQSPNGLLITDFPVEDGGTLLAAQIPAQVPTASDSRTVHRSPLLLGAQRRAVANGGTASPEYRAASPRLRRPKSPKLPKAVPGGSPKSPANGAVTLPAPPPPPVLRPPRTPNAPAPCTPEEDLTGLTASPVPSPTANGLAANNDSPGSGSQSGRKAKDPERGLFPGPQKSSSEQKLPLQRLPSQENELLENPSVVLSTNSPAALKVGKQQIIPKSLASEIKISKSNNQNVEPHKRLLKVRSMVEGLGGPLGHAGEESEVDNDVDSPGSLRRGLRSTSYRRAVVSGFDFDSPTSSKKKNRMSQPVLKVVMEDKEKFSSLGRIKKKMLKGQGTFDGEENAVLYQNYKEKALDIDSDEESEPKEQKSDEKIVIHHKPLRSTWSQLSAVKRKGLSQTVSQEERKRQEAIFEVISSEHSYLLSLEILIRMFKNSKELSDTMTKTERHHLFSNITDVCEASKKFFIELEARHQNNIFIDDISDIVEKHTASTFDPYVKYCTNEVYQQRTLQKLLATNPSFKEVLSRIESHEDCRNLPMISFLILPMQRVTRLPLLMDTICQKTPKDSPKYEVCKRALKEVSKLVRLCNEGARKMERTEMMYTINSQLEFKIKPFPLVSSSRWLVKRGELTAYVEDTVLFSRRTSKQQVYFFLFNDVLIITKKKSEESYNVNDYSLRDQLLVESCDNEELNSSPGKNSSTMLYSRQSSASHLFTLTVLSNHANEKVEMLLGAETQSERARWITALGHSSGKPPADRTSLTQVEIVRSFTAKQPDELSLQVADVVLIYQRVSDGWYEGERLRDGERGWFPMECAKEITCQATIDKNVERMGRLLGL
modifications: left off: myc (inferred from the legends of Figures 1 and 2), end not stated, kept
In the case of B8, the “interaction with Scribble” value [4] is reported as “no effect on the ability of SGEF to bind to Scribble” and the “interaction with Dlg1” value [5] is reported as “still interacted efficiently with Dlg1”.

B9: SH3 domain by itself: Dlg1 SH3 domain, 536–636 (protein, UniProt Q12959 536-636, looked up, fragment)
chain: GQAVTIVAQYRPEEYSRFEAKIHDLREQMMNSSISSGSGSLRTSQKRSLYVRALFDYDKTKDSGLPSQGLNFKFGDILHVINASDDEWWQARQVTPDGESD
modifications: SH3 domain
For B9, the “interaction with SGEF” value [3] was “no detectable binding”.
